{"source": "paper PMC5624728", "about": "(Journal of pharmaceutical innovation, 2017)", "key": {"Oxidation stability": {"test": "Oxidation stability", "type": "physicochemical", "conditions": "3% H2O2, room temperature, up to 10 days", "how_it_was_run": "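Test compound dissolved at 100 μg/mL final in 40% (v/v) aqueous acetonitrile containing 3% H2O2. Kept at room temperature. Aliquots taken at set intervals up to 10 days. Drug content quantified by HPLC (flow 1.4 mL/min). Results given as mean ± standard deviation.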"}, "[1]": {"test": "Solubility of CSIC in acetonitrile, water and water/acetonitrile", "type": "physicochemical", "conditions": "room temperature, 5 days"}, "Photolysis stability": {"test": "Photolysis stability", "type": "physicochemical", "how_it_was_run": "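Half of each group was foil-wrapped as the dark control. All were held at 30 °C/65% RH under fluorescent light (2 × 20 watts) for 12 days. Aliquots at set times were assayed by HPLC. Light versus dark was compared by a repeated-measures mixed model with pairwise comparisons.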"}, "[2]": {"system": "HEC-1A human endometrial epithelial cells", "conditions": "24 h exposure, MTT"}, "HIV-1": {"system": "HIV-1", "conditions": "antiviral EC50; cited from earlier work"}, "HIV-1 RT": {"system": "HIV-1 RT", "conditions": "tight-binding inhibitor; cited from earlier work"}, "[3]": {"conditions": "25 °C/60% RH and 65 °C, at least 10 days, 40% acetonitrile"}, "[4]": {"test": "pH stability of CSIC in solution", "type": "physicochemical"}, "[5]": {"system": "NNRTI resistance mutation K103N", "conditions": "compared to other NNRTIs; cited from earlier work"}, "[6]": {"test": "CSIC solubility in cosolvent matrixes", "type": "physicochemical"}, "[7]": {"system": "J774A.1 mouse macrophage cells", "conditions": "J774A.1, 24 h exposure, MTT"}}, "note": "“And” between values parts separate entries of the source, which are not always exact repeats. Equal entries are not always repeated. Where two headings read alike, the source gives them in different places."}
{"compound": "NC(=O)c1[nH]c2ccc(Cl)cc2c1S(=O)(=O)c1ccccc1", "note": "[CSIC, 5-chloro-3-[phenylsulfonyl] indole-2-carboxamide]", "values": [{"measurement": "drug loss", "setting": "Oxidation stability", "value": 20, "unit": "%"}, {"measurement": "Solubility", "setting": "[1]; 40% (v/v) acetonitrile", "value": "0.36 mg/mL and 1.1 mM"}, {"measurement": "Solubility", "setting": "[1]; 100% acetonitrile", "value": "1.7 mg/mL and 5.1 mM"}, {"measurement": "Solubility", "setting": "[1]; water", "value": "0.0014 mg/mL and 4.3 μM"}, {"measurement": "log P", "value": "~ 3"}, {"measurement": "Log P", "setting": "1:1 (v/v) octanol/water", "value": 3.72}, {"measurement": "Log P", "setting": "1:2 (v/v) octanol/water", "value": 3.72}, {"measurement": "Log P", "setting": "2:1 (v/v) octanol/water", "value": 3.69}, {"measurement": "stability stored in the dark", "setting": "Photolysis stability; dark, 30 °C/65% RH, at least 12 days", "value": "stable"}, {"measurement": "decline of drug concentration", "setting": "Photolysis stability; fluorescent light source (2 × 20 watts), 12 days", "value": 4, "unit": "%"}, {"measurement": "50% cytotoxic concentration (CC50)", "setting": "[2]", "value": "greater than 5 μg/mL"}, {"measurement": "EC50", "setting": "HIV-1", "value": "~1 nM and 1 nM"}, {"measurement": "binding and dissociation behaviour", "setting": "HIV-1 RT", "value": "binds rapidly but then dissociates very slowly"}, {"measurement": "drug concentration over time", "setting": "[3]", "value": "remained unchanged"}, {"measurement": "drug loss", "setting": "[4]; all pH conditions (1.2-10), at least 10 days, room temperature", "value": "< 5", "unit": "%"}, {"measurement": "drug detected compared to time zero", "setting": "[4]; all pH conditions, each time point up to 10 days", "value": "more than 95%"}, {"measurement": "activity against K103N", "setting": "[5]", "value": "retaining good activity"}, {"measurement": "Solubility", "setting": "[6]; S1: PEG 400 0%, propylene glycol 50%, glycerin 50%", "value": 5.23, "unit": "mg/mL"}, {"measurement": "Solubility", "setting": "[6]; S2: PEG 400 12.5%, propylene glycol 37.5%, glycerin 50%", "value": 10.60, "unit": "mg/mL"}, {"measurement": "Solubility", "setting": "[6]; S3: PEG 400 12.5%, propylene glycol 50%, glycerin 37.5%", "value": 12.85, "unit": "mg/mL"}, {"measurement": "Solubility", "setting": "[6]; S4: PEG 400 25%, propylene glycol 25%, glycerin 50%", "value": 12.85, "unit": "mg/mL"}, {"measurement": "Solubility", "setting": "[6]; S5: PEG 400 25%, propylene glycol 37.5%, glycerin 37.5%", "value": 17.08, "unit": "mg/mL"}, {"measurement": "Solubility", "setting": "[6]; S6: PEG 400 25%, propylene glycol 50%, glycerin 25%", "value": 19.99, "unit": "mg/mL"}, {"measurement": "Solubility", "setting": "[6]; S7: PEG 400 37.5%, propylene glycol 12.5%, glycerin 50%", "value": 20.46, "unit": "mg/mL"}, {"measurement": "Solubility", "setting": "[6]; S8: PEG 400 37.5%, propylene glycol 25%, glycerin 37.5%", "value": 21.81, "unit": "mg/mL"}, {"measurement": "Solubility", "setting": "[6]; S9: PEG 400 37.5%, propylene glycol 37.5%, glycerin 25%", "value": 24.63, "unit": "mg/mL"}, {"measurement": "Solubility", "setting": "[6]; S10: PEG 400 37.5%, propylene glycol 50%, glycerin 12.5%", "value": 22.59, "unit": "mg/mL"}, {"measurement": "Solubility", "setting": "[6]; S11: PEG 400 50%, propylene glycol 0%, glycerin 50%", "value": 22.86, "unit": "mg/mL"}, {"measurement": "Solubility", "setting": "[6]; S12: PEG 400 50%, propylene glycol 12.5%, glycerin 37.5%", "value": 23.67, "unit": "mg/mL"}, {"measurement": "Solubility", "setting": "[6]; S13: PEG 400 50%, propylene glycol 25%, glycerin 25%", "value": 24.31, "unit": "mg/mL"}, {"measurement": "Solubility", "setting": "[6]; S14: PEG 400 50%, propylene glycol 37.5%, glycerin 12.5%", "value": 28.21, "unit": "mg/mL"}, {"measurement": "Solubility", "setting": "[6]; S15: PEG 400 50%, propylene glycol 50%, glycerin 0%", "value": 28.64, "unit": "mg/mL"}, {"measurement": "Solubility", "setting": "[6]; S16: PEG 400:propylene glycol:glycerin 10:2:4 (PEG 400 62.5%)", "value": 22.7, "unit": "mg/mL"}, {"measurement": "Solubility", "setting": "[6]; S17: PEG 400:propylene glycol:glycerin 10:3:3 (PEG 400 62.5%)", "value": 20.7, "unit": "mg/mL"}, {"measurement": "Solubility", "setting": "[6]; S18: PEG 400:propylene glycol:glycerin 10:4:2 (PEG 400 62.5%), i.e. 5:2:1 w/w/w", "value": 30.2, "unit": "mg/mL"}, {"measurement": "Solubility", "setting": "[6]; S19: PEG 400:propylene glycol:glycerin 6:1:1 (PEG 400 75%)", "value": 29.1, "unit": "mg/mL"}, {"measurement": "Solubility", "setting": "[6]; S20: PEG 400:propylene glycol:glycerin 3:1:0 (PEG 400 75%)", "value": 28.8, "unit": "mg/mL"}, {"measurement": "50% cytotoxic concentration (CC50)", "setting": "[7]", "value": "greater than 5 μg/mL"}]}
